# Source: article PMC6976987 (Molecular Genetics and Metabolism Reports, 2020)
# Key:
# Safety assessments [1] = assay type: in vivo, human; conditions: concomitant dosing with eliglustat, N = 33
# Outline: (§1)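 Open-label study in healthy adults. Safety was monitored after a single dose (Day 1), during multiple doses alone (Days 2–8), and during co-dosing (Days 9–15 with the CYP3A/P-gp inhibitor; Days 9–18 with the CYP2D6 inhibitor). Measures: treatment-emergent AEs, clinical labs, vital signs, physical exams, 12-lead ECG, 12 h continuous telemetry. An AE counted as treatment-related if possibly, probably or definitely related to study drug.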
# Safety assessments [2] = assay type: in vivo, human
# Outline: as §1
Structure (SMILES),subjects reporting AEs related to ketoconazole (Safety assessments [1]) [%],"subjects reporting AEs related to paroxetine (Safety assessments [2]; concomitant dosing with eliglustat, N = 35) [%]","subjects with moderate clinically significant increases in blood pressure (Safety assessments [2]; concomitant dosing, deemed probably related to paroxetine) [%]"
CC(=O)N1CCN(c2ccc(OCC3COC(Cn4ccnc4)(c4ccc(Cl)cc4Cl)O3)cc2)CC1 (stereo not drawn) [ketoconazole],33.3,–,–
Fc1ccc([C@@H]2CCNC[C@H]2COc2ccc3c(c2)OCO3)cc1 [paroxetine],–,71.4,17.1
